Laboratory results taken from ChEMBL document CHEMBL1138790, “Second-generation lymphocyte function-associated antigen-1 inhibitors: 1H-imidazo[1,2-alpha]imidazol-2-one derivatives” (J Med Chem, 2004).

What was measured:
[1] = target: T1, Intercellular adhesion molecule (ICAM-1), Integrin alpha-L/beta-2 (Homo sapiens, UniProt P05107+P20701); test: Dissociation constant for human Lymphocyte function associated antigen 1 in LFA-1/ICAM-1 binding assay; format: protein-complex assay
[2] = test system: Cell line; test: cells; format: functional, cell-based; settings: Homo sapiens, Blood
[3] = Concentration of compound required for 50% inhibition of aggregation of JY cell lines; format: functional, cell-based; settings: Homo sapiens
[4] = target: T1, Intercellular adhesion molecule (ICAM-1), Integrin alpha-L/beta-2; test: Dissociation constant for human Lymphocyte function associated antigen1 in LFA-1/ICAM-1 binding assay
[5] = target: T1, Intercellular adhesion molecule (ICAM-1), Integrin alpha-L/beta-2; test: Dissociation constant against human Lymphocyte function associated antigen1 in LFA-1/ICAM-1 binding assay; format: protein-complex assay
[6] = organism: Mus musculus; test: tissue or blood; format: functional, organism-based
[7] = test system: Cell line; test: Concentration required for irreversible binding to human liver microsomes; format: functional
[8] = Maximum plasma concentration present after 4 hours of administration of compound of at 30 mg/kg; format: ADME, organism-based, Homo sapiens; parameters: dose 30 mg/kg; settings: read-out: Concentration
[9] = Concentration required for inhibition of aggregation of JY cell line; format: functional, cell-based; settings: Homo sapiens
[10] = Maximum plasma concentration present after 4 hours of administration of compound of at 100 mg/kg; format: ADME, organism-based, Homo sapiens; parameters: dose 100 mg/kg; settings: read-out: Concentration
Outline: (§1)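 Mice in the SEB-induced IL-2 production experiment were dosed orally at 30 or 100 mg/kg. Plasma drug concentration was measured 4 h after dosing and reported in ng/mL.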

[11] = target: T1, Intercellular adhesion molecule (ICAM-1), Integrin alpha-L/beta-2; test: Dissociation constant for human Lymphocyte function-associated antigen-1 in LFA-1/ICAM-1 binding assay; format: protein-complex assay
[12] = Maximum plasma concentration present after 4 hours of administration of compound of concentration 100 mg/kg; format: ADME, organism-based, Homo sapiens; parameters: dose 100 mg/kg; settings: read-out: Concentration; outline: as §1
[13] = Maximum plasma concentration present after 4 hours of administration of compound at 30 mg/kg; format: ADME, organism-based, Homo sapiens; parameters: dose 30 mg/kg; settings: read-out: Concentration
[14] = Concentration required to inhibit aggregation of JY cells; format: functional, cell-based; settings: Homo sapiens

T1 sequence (P20701 whole entry): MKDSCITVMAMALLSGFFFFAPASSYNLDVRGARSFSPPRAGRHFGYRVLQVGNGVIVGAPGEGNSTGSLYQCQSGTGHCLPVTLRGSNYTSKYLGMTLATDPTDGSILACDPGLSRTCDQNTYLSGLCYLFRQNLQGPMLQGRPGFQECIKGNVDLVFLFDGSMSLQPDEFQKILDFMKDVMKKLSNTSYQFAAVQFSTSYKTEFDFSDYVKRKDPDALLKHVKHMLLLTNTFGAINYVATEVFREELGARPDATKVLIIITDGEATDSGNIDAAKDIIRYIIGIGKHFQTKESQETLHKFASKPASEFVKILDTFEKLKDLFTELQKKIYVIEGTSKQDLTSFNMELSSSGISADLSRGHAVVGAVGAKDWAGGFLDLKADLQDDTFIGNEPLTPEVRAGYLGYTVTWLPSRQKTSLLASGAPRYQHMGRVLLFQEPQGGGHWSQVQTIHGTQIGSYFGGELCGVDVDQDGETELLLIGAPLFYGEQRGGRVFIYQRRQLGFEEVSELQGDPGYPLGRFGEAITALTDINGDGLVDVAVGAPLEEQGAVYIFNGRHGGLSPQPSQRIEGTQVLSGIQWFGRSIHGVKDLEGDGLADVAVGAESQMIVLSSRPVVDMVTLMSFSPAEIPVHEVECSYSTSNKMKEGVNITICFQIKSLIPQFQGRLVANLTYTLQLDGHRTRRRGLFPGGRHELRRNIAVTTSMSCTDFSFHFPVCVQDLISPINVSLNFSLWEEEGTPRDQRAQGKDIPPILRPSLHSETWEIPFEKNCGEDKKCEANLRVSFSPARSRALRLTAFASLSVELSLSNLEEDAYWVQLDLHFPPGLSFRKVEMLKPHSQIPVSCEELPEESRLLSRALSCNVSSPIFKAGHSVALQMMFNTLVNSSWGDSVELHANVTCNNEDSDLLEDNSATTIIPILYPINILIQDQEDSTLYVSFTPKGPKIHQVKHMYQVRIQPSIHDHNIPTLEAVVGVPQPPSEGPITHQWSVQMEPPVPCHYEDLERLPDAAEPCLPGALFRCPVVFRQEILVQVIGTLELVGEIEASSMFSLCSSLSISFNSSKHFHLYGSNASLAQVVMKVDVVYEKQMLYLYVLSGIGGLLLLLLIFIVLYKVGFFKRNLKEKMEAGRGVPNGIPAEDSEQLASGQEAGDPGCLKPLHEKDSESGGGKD
T1 sequence (P05362 whole entry, further chain): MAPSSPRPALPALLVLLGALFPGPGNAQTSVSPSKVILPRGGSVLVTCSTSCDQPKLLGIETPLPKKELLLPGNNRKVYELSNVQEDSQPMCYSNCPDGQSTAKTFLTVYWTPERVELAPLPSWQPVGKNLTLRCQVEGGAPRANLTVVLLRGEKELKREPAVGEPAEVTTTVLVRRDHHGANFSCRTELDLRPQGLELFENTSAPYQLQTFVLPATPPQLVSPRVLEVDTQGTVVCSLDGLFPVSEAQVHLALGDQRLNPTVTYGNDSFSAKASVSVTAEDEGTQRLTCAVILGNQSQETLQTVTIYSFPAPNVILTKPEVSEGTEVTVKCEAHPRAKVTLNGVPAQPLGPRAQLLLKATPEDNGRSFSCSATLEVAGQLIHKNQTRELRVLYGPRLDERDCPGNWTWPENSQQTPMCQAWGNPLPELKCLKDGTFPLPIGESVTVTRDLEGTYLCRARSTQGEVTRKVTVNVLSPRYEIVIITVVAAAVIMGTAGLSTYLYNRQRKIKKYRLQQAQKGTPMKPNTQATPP
T1 sequence (P05107 whole entry): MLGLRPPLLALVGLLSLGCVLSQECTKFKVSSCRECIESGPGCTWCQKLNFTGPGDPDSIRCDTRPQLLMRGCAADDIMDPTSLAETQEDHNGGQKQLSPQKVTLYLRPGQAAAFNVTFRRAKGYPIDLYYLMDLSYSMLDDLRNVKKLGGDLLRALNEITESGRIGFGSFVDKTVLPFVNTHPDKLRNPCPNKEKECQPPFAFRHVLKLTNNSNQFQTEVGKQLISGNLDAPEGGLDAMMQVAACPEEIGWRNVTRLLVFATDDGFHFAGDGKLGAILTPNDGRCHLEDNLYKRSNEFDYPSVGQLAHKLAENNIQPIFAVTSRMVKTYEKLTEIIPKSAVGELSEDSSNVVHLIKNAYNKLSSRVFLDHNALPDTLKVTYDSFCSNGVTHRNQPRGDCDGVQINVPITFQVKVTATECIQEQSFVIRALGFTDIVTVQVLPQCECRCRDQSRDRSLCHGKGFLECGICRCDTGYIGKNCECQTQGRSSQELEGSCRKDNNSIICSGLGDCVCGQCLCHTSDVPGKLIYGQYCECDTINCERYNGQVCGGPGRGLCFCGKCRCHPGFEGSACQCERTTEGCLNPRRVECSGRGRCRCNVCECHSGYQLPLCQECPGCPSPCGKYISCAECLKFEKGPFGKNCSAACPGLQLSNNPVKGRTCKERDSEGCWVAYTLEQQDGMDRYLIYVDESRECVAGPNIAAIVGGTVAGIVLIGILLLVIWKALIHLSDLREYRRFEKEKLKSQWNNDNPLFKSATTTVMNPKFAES

In the case of COCCCS(=O)(=O)c1cnc2n1[C@](C)(Cc1ccc(Br)cc1)C(=O)N2c1cc(Cl)cc(Cl)c1, the Kd [1] is reported as 20 nM.

Work on CC1(Cc2ccc(Br)cc2)C(=O)N(c2cc(Cl)cc(Cl)c2)c2nc(I)cn21 (centres undefined) yielded a Kd [1] greater than 20000 nM.

CC1(Cc2ccc(Br)cc2)C(=O)N(c2cc(Cl)cc(Cl)c2)c2nnnn21 (centres undefined) gave a Kd [1] of 110 nM.

For CC1(Cc2ccc(Br)cc2)C(=O)N(c2cc(Cl)cc(Cl)c2)c2ncc(I)n21 (centres undefined), the Kd [1] was 410 nM.

Work on CC1(Cc2ccc(Br)cc2)C(=O)N(c2cc(Cl)cc(Cl)c2)c2nc(Br)cn21 (centres undefined) yielded a Kd [1] of 630 nM.

Compound C[C@@]1(Cc2ccc(Br)cc2)C(=O)N(c2cc(Cl)cc(Cl)c2)c2ncc(S(=O)(=O)CCCO)n21 has a Kd [1] of 10 nM, an IC50 [2] of 10.4 µM and an IC50 [3] of 90 nM. It also gave a Kd [4] of 10 nM and a Kd [5] of 100 nM.

Compound C[C@@]1(Cc2ccc(Br)cc2)C(=O)N(c2cc(Cl)cc(Cl)c2)c2ncc(S(=O)(=O)CCCCO)n21 has a Kd [1] of 10 nM.

Compound CC1(Cc2ccc(Br)cc2)C(=O)N(c2cc(Cl)cc(Cl)c2)c2ncc(C#N)n21 (centres undefined) has a Kd [1] of 190 nM.

Compound Cc1cnc2n1C(C)(Cc1ccc(Br)cc1)C(=O)N2c1cc(Cl)cc(Cl)c1 (centres undefined) has a Kd [1] of 340 nM.

With CC(=O)NCCCS(=O)(=O)c1cnc2n1[C@](C)(Cc1ccc(Br)cc1)C(=O)N2c1cc(Cl)cc(Cl)c1 the Kd [1] was 30 nM, the IC50 [2] was 9.5 µM and the IC50 [3] was 350 nM. It also gave a Kd [5] of 70 nM and an IC50 [6] of 9.5 µM.

Work on CC1(Cc2ccc(Br)cc2)C(=O)N(c2cc(Cl)cc(Cl)c2)c2nncn21 (centres undefined) yielded a Kd [1] of 40 nM.

CC1(Cc2ccc(Br)cc2)C(=O)N(c2cc(Cl)cc(Cl)c2)c2ncc(S(C)(=O)=O)n21 (centres undefined) gave a Kd [1] of 70 nM.

With C[C@@]1(Cc2ccc(Br)cc2)C(=O)N(c2cc(Cl)cc(Cl)c2)c2ncc(S(=O)(=O)CCO)n21 the Kd [1] was 40 nM.

C[C@@]1(Cc2ccc(Br)cc2)C(=O)N(c2cc(Cl)cc(Cl)c2)c2nccn21 showed a Kd [1] of 10 nM, an Activity [7] of 114 pM/min/ml and a Cmax [8] of 25 ng/mL. For the same compound, the IC50 [9] was 1200 nM and the Cmax [10] was 155 ng/mL.

CC1(Cc2ccc(Br)cc2)C(=O)N(c2cc(Cl)cc(Cl)c2)c2nc(S(C)(=O)=O)cn21 (centres undefined) showed a Kd [1] of 920 nM.

Compound C[C@@]1(Cc2ccc(Br)cc2)C(=O)N(c2cc(Cl)cc(Cl)c2)c2ncc(S(=O)(=O)N3CCOCC3)n21 has a Kd [1] of 20 nM.

C[C@@]1(Cc2ccc(Br)cc2)C(=O)N(c2cc(Cl)cc(Cl)c2)c2ncc(S(=O)(=O)CCCN)n21 gave a Kd [1] of 170 nM.

Compound C[C@@]1(Cc2ccc(Br)cc2)C(=O)N(c2cc(Cl)cc(Cl)c2)c2ncc(S(=O)(=O)N3CCNCC3)n21 has a Kd [1] of 50 nM, an IC50 [2] of 27.8 µM and an IC50 [3] of 380 nM. For the same compound, the Kd [5] was 400 nM and the IC50 [6] was 27.8 µM.

Compound CC(=O)OCCCCS(=O)(=O)c1cnc2n1[C@](C)(Cc1ccc(Br)cc1)C(=O)N2c1cc(Cl)cc(Cl)c1 has a Kd [1] of 30 nM.

Compound C[C@@]1(Cc2ccc(Br)cc2)C(=O)N(c2cc(Cl)cc(Cl)c2)c2ncc(S(=O)(=O)N3CCC(O)CC3)n21 has a Kd [1] of 8 nM, an IC50 [2] of 4.6 µM and a Kd [11] of 9 nM. It also gave an IC50 [3] of 30 nM, a Kd [5] of 40 nM and an IC50 [6] of 4.6 µM.

With CNCCCS(=O)(=O)c1cnc2n1[C@](C)(Cc1ccc(Br)cc1)C(=O)N2c1cc(Cl)cc(Cl)c1 the Kd [1] was 150 nM.

In the case of CC(=O)OCCCS(=O)(=O)c1cnc2n1[C@](C)(Cc1ccc(Br)cc1)C(=O)N2c1cc(Cl)cc(Cl)c1, the Kd [1] is reported as 10 nM, the IC50 [2] is reported as 7 µM and the IC50 [3] is reported as 370 nM. For the same compound, the Kd [5] was 40 nM.

C[C@]1(Cc2ccc(Br)cc2)C(=O)N(c2cc(Cl)cc(Cl)c2)c2nccn21 gave a Kd [1] greater than 7000 nM.

Compound C[C@@]1(Cc2ccc(Br)cc2)C(=O)N(c2cc(Cl)cc(Cl)c2)c2ncc(S(=O)(=O)N3CCCCC3)n21 has a Kd [1] of 50 nM.

COc1cnc2n1C(C)(Cc1ccc(Br)cc1)C(=O)N2c1cc(Cl)cc(Cl)c1 (centres undefined) gave a Kd [1] of 360 nM.

CC1(Cc2ccc(Br)cc2)C(=O)N(c2cc(Cl)cc(Cl)c2)c2ncc(Br)n21 (centres undefined) showed a Kd [1] of 180 nM.

CC1(Cc2ccc(Br)cc2)C(=O)N(c2cc(Cl)cc(Cl)c2)c2nc(C#N)cn21 (centres undefined) showed a Kd [1] of 280 nM.

C[C@@]1(Cc2ccc(Br)cc2)C(=O)N(c2cc(Cl)cc(Cl)c2)c2ncc(S(C)(=O)=O)n21 gave a Kd [1] of 50 nM, a Cmax [12] of 14400 ng/mL and a Cmax [13] of 2800 ng/mL. It also gave an IC50 [9] of 260 nM.

Work on CN1C(=O)N(c2cc(Cl)cc(Cl)c2)C(=O)[C@@]1(C)Cc1ccc(Br)cc1 yielded an Activity [7] of 141 pM/min/mg and an IC50 [14] of 240 nM.

For C[C@@]1(Cc2ccc(Br)cc2)C(=O)N(c2cc(Cl)cc(Cl)c2)c2ncc(S(=O)(=O)N3CCCC(O)C3)n21 (some centres undefined), the Kd [1] was 70 nM.

C[C@@]1(Cc2ccc(Br)cc2)C(=O)N(c2cc(Cl)cc(Cl)c2)c2ncc(S(=O)(=O)N3CCC(=O)CC3)n21 showed a Kd [1] of 10 nM, an IC50 [2] of 5.5 µM and an IC50 [3] of 250 nM. The Kd [5] was 300 nM and the IC50 [6] was 5.5 µM.

CC1(Cc2ccc(Br)cc2)C(=O)N(c2cc(Cl)cc(Cl)c2)c2nccn21 (racemic) showed a Kd [1] of 380 nM.
